According to ChEMBL document CHEMBL1158485, “Inhibition of glyoxalase I: the first low-nanomolar tight-binding inhibitors” (J Med Chem, 2009):

How the values were obtained:
Glyoxalase I = target: T1, Glyoxalase I (Saccharomyces cerevisiae S288c, UniProt P50107); experiment: Inhibition of yeast glyoxalase 1
T1 sequence (P50107 whole entry): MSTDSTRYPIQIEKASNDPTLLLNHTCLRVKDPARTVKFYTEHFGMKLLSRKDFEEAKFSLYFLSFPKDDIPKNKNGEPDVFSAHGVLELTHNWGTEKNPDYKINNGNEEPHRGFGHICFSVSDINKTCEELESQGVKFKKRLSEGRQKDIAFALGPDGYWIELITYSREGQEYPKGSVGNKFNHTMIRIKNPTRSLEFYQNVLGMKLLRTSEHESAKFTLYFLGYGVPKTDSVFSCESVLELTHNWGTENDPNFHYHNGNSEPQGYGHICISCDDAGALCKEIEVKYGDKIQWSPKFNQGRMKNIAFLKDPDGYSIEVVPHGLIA
Procedure, shortened: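 Yeast glyoxalase I run at 30 °C in 0.05 M phosphate buffer pH 6.6 with 0.1% BSA. Methylglyoxal (distilled, resin-treated, standardized) was present at up to 6.0 mM and fresh GSH at up to 1.3 mM. Inhibitor solutions were aqueous, adjusted to pH 6.6. Mixtures equilibrated for 6 min, then the initial rate was read as the A240 rise.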

[1] = Stability in presence of equine kidney gamma-glutamyltranspeptidase at pH 8.4 by TLC; format: ADME
Procedure, shortened: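 Inhibitor at 10 mM stock in 200 mM 2-amino-2-methyl-1,3-propanediol buffer, incubated at 37 °C with equine kidney γ-GT (0.54 mg/100 μL stock) plus Gly-Gly acceptor (40 mM stock). Breakdown was followed by TLC with UV, iodine and fluorescamine detection.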

| Ki (Glyoxalase I) [nM] | Stability [1] | Structure (SMILES) |
| --- | --- | --- |
| 32.6 | Stable | N[C@@H](CNC(=O)N[C@@H](CCC(=O)N(O)c1ccc(Br)cc1)C(=O)NCC(=O)O)C(=O)O |
| 12800 | – | N[C@@H](CNC(=O)N[C@@H](CSCc1ccc(Br)cc1)C(=O)NCC(=O)O)C(=O)O |
| 123 | Stable | N[C@@H](CCC(=O)N[C@@H](CCN(O)C(=O)c1ccc(Br)cc1)C(=O)NCC(=O)O)C(=O)O.O=C(O)C(F)(F)F |
| 1660 | Stable | N[C@@H](CCC(=O)N[C@H](CCC(=O)N(O)c1ccc(Br)cc1)C(=O)NCC(=O)O)C(=O)O.O=C(O)C(F)(F)F |
| 6.17 | Unstable | N[C@@H](CCC(=O)N[C@@H](CCC(=O)N(O)c1ccc(Br)cc1)C(=O)NCC(=O)O)C(=O)O.O=C(O)C(F)(F)F |
| 6280 | – | N[C@@H](CCC(=O)N[C@@H](CSCc1ccc(Br)cc1)C(=O)NCC(=O)O)C(=O)O |
